From ChEMBL document CHEMBL3526048, “In vitro metabolism of rivoglitazone, a novel peroxisome proliferator-activated receptor γ agonist, in rat, monkey, and human liver microsomes and freshly isolated hepatocytes” (Drug Metab Dispos, 2011)

Legend:
[1] = Retention time of the compound by LC-MS/MS analysis; type: physicochemical
How it was run: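 LC-MS/MS used a YMC-Pack ODS-A column (1.5 × 150 mm, 5 μm) at 30°C, 0.1 ml/min. Mobile phase was water and acetonitrile, each with 0.01% TFA. Gradient: 12→60% B over 30 min, →90% B over 5 min, hold 5 min. Detection was UV 220 nm with positive ESI Q-TOF (capillary 3300 V, cone 45 V), collision energy 20 eV and xenon as collision gas.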

Liver microsome = test: Drug level in human liver microsomes treated with [14C]-rivoglitazone at 20 uM after 2 to 4 hrs by radio-HPLC/LC-MS/MS analysis in presence of UDPGA, UDPGA/SAM and NADPH-generating system; type: ADME
Hepatocyte = test: Drug level in human hepatocytes treated with [14C]-rivoglitazone at 30 uM after 3 hrs by radio-HPLC/LC-MS/MS analysis in presence of UDPGA, UDPGA/SAM and NADPH-generating system; type: ADME, cell-based
Cytochrome P450 2C8 = target: T1, Cytochrome P450 2C8 (Homo sapiens, UniProt P10632); test: Activity of human CYP2C8 expressed in microsomes isolated from baculovirus infected insect cell assessed as enzyme-mediated 2-((4-((2,4-dioxothiazolidin-5-yl)methyl)phenoxy)methyl)-1-methyl-1H-benzo[d]imidazol-6-yl hydrogen sulfate formation at 20 uM after 2 hrs by radio-HPLC/LC-MS/MS analysis; type: ADME
T1 sequence (P10632 whole entry): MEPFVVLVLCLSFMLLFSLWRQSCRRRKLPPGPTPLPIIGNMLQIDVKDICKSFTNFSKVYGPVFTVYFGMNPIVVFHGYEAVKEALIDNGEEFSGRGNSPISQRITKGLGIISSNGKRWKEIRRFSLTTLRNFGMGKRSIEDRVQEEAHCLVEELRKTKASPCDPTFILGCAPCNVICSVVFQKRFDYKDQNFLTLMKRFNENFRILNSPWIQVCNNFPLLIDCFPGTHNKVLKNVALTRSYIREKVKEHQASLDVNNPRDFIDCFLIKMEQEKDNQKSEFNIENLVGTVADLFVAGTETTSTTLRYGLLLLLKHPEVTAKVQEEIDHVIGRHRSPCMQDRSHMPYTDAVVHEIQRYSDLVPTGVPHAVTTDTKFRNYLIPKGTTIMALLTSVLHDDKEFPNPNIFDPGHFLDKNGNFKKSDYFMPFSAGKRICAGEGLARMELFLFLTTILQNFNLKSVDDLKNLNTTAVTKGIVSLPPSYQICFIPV
How it was run: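 Baculovirus/insect-cell microsomes expressing single human CYPs, 1 mg/ml protein, with 50 mM potassium phosphate (pH 7.4) or 100 mM Tris-HCl (pH 7.5). NADPH-generating system: 2 mM NADP⁺, 20 mM glucose 6-phosphate, 2 units/ml G6PDH, 10 mM MgCl₂. [¹⁴C]rivoglitazone at 20 μM, 2 h at 37°C with shaking. Control used insect-cell control supersomes. Stopped with acetonitrile; supernatant concentrated under nitrogen; metabolites analysed by radio-HPLC, LC-MS and LC-MS/MS.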

[2] = target: T2, UDP-glucuronosyltransferase 2B7 (Homo sapiens, UniProt P16662); test: Activity of human UGT2B7 expressed in microsomes isolated from baculovirus infected insect cell assessed as enzyme-mediated (2S,3S,4S,5R,6R)-6-((1-carboxy-2-(4-((6-methoxy-1-methyl-1H-benzo[d]imidazol-2-yl)methoxy)phenyl)ethylthio)carbonylamino)-3,4,5-trihydroxytetrahydro-2H-pyran-2-carboxylic acid formation at 20 uM after 4 hrs by radio-HPLC/LC-MS/MS analysis in presence of NADPH-generating system/SAM; type: ADME
T2 sequence (P16662 whole entry): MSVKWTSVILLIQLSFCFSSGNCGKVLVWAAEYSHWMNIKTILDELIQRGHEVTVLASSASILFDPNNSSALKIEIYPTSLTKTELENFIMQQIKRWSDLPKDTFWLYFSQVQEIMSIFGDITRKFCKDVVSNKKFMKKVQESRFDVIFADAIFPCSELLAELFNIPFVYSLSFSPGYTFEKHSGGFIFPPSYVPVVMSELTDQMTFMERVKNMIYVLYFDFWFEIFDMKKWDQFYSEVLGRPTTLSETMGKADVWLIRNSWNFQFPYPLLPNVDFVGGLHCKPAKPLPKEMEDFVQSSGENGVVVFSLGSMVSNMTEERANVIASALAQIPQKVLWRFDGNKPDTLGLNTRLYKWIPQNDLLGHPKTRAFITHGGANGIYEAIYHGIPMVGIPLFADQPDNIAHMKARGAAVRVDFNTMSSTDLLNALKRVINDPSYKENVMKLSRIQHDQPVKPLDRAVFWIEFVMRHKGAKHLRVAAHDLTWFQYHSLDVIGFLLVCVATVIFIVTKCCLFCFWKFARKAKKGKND

Cytochrome P450 2D6 = Cytochrome P450 2D6 (Homo sapiens, UniProt P10635); test: Activity of human CYP2D6 expressed in microsomes isolated from baculovirus infected insect cell assessed as enzyme-mediated 2-hydroxy-3-(4-((6-methoxy-1-methyl-1H-benzo[d]imidazol-2-yl)methoxy)phenyl)propanamide formation at 20 uM after 2 hrs by radio-HPLC/LC-MS/MS analysis in presence of NADPH-generating system and NADPH-generating system/SAM; type: ADME
[3] = target: T2, UDP-glucuronosyltransferase 2B7; test: Activity of human UGT2B7 expressed in microsomes isolated from baculovirus infected insect cell assessed as enzyme-mediated (2S,3S,4S,5R,6R)-3,4,5-trihydroxy-6-(5-(4-((6-methoxy-1-methyl-1H-benzo[d]imidazol-2-yl)methoxy)benzyl)-2,4-dioxothiazolidin-3-yl)tetrahydro-2H-pyran-2-carboxylic acid formation at 20 uM after 4 hrs by radio-HPLC/LC-MS/MS analysis in presence of UDPGA and UDPGA/SAM; type: ADME
[4] = target: T3, UDP-glucuronosyltransferase 1A3 (Homo sapiens, UniProt P35503); test: Activity of human UGT1A3 expressed in microsomes isolated from baculovirus infected insect cell assessed as enzyme-mediated 2-mercapto-3-(4-((6-methoxy-1-methyl-1H-benzo[d]imidazol-2-yl)methoxy)phenyl)propanoic acid formation at 20 uM after 4 hrs by radio-HPLC/LC-MS/MS analysis in presence of UDPGA, UDPGA/SAM and NADPH-generating system in presence of UDPGA and UDPGA/SAM; type: ADME
T3 sequence (P35503 whole entry): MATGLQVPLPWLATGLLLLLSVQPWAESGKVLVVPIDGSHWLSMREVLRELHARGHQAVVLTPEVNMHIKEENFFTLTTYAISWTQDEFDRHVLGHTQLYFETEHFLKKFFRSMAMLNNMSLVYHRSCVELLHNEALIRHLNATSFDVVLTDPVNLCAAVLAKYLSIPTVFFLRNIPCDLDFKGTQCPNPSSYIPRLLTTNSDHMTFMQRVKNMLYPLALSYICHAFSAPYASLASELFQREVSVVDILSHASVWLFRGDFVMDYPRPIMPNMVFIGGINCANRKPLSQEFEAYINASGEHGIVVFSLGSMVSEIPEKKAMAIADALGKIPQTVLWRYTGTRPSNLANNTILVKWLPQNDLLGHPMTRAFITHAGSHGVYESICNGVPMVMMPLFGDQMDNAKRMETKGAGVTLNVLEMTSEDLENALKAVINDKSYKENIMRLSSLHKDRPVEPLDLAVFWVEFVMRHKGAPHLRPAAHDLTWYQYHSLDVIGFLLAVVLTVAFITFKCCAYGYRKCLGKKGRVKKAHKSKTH
How it was run: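 Alamethicin (50 μg/mg protein, 15 min on ice) pretreated expressed human UGT microsomes (1 mg/ml protein) from baculovirus-infected insect cells. Incubation with [¹⁴C]rivoglitazone (20 μM) in 100 mM Tris-HCl (pH 7.5) with 10 mM MgCl₂, started by 5 mM UDPGA, 4 h at 37°C with shaking. UGT insect-cell control supersomes were run alongside. Acetonitrile stop, concentrated supernatant analysed by radio-HPLC, LC-MS and LC-MS/MS.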

Sequence of Cytochrome P450 2D6 (P10635 whole entry): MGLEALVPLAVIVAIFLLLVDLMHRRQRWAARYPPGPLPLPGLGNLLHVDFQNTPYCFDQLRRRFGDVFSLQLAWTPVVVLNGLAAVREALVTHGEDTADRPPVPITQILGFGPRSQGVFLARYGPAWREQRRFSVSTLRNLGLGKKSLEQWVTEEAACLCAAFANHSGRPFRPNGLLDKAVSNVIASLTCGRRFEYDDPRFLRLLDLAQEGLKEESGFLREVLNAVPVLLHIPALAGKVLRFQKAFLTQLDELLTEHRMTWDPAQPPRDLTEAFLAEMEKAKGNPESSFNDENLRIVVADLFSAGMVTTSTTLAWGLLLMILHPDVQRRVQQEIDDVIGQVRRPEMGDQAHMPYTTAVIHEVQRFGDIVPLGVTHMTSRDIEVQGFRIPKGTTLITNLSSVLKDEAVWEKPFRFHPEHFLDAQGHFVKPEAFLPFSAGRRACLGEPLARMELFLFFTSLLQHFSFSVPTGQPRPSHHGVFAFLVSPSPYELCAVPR

Retention_time [1] | Drug metabolism (Liver microsome) | Drug metabolism (Hepatocyte) | Drug metabolism (Cytochrome P450 2C8) | Drug metabolism [2] | Drug metabolism (Cytochrome P450 2D6) | Drug metabolism [3] | Drug metabolism [4] | SMILES
23.9 min | metabolite_detected | metabolite_not_detected |  |  |  |  |  | COc1ccc2nc(COc3ccc(CC(S)C(=O)O)cc3)n(C)c2c1 (stereo not drawn)
 |  |  | metabolite_not_detected | metabolite_detected | metabolite_detected | metabolite_detected | metabolite_detected | COc1ccc2nc(COc3ccc(C[14CH]4SC(=O)NC4=O)cc3)n(C)c2c1.Cl (racemic)
